Calls of active or inactive are those of the source. No cut-off for these calls is given here.
Columns and labels:
Acetylcholinesterase [1] = biological target: T1, Acetylcholinesterase (Homo sapiens, UniProt P22303); assay: Inhibition of human AChE by Ellman's spectrophotometric method
[2] = biological target: T2, Fatty-acid amide hydrolase 1 (Homo sapiens, UniProt O00519); assay: Inhibition of human recombinant FAAH using AMC-AA as substrate preincubated with enzyme for 10 mins followed by substrate addition for 2 hrs by fluorometric analysis
T2 sequence (O00519 whole entry): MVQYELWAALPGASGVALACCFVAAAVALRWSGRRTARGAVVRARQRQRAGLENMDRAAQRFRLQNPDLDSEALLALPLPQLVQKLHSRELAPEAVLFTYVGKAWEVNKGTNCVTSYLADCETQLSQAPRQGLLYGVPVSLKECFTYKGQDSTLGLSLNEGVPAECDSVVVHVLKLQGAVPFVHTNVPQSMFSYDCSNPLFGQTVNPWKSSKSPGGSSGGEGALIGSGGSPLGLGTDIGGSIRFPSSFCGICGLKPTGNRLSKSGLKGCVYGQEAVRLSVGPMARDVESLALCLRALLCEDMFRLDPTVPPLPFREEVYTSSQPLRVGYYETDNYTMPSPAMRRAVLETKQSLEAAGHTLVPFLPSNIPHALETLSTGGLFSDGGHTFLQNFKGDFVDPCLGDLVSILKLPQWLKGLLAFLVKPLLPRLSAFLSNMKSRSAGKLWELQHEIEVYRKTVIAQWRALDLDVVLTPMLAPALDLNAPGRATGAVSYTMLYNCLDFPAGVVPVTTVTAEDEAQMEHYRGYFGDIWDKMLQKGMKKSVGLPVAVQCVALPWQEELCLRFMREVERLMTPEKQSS
In short: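 Human recombinant FAAH preincubated with inhibitor at several concentrations for 10 min at room temperature with orbital shaking in Tris-HCl 125 mM, Na2EDTA 1 mM, pH 9.0. AMC-AA substrate (5 µM final) added, then 2 h at 37 °C with fluorescence read every 30 s (ex 340, em 450 nm). Percent inhibition taken against no-inhibitor and no-enzyme wells. IC50 given as mean ± SEM of at least two independent triplicate runs.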

Cholinesterase [3] = biological target: T3, Cholinesterase (Homo sapiens, UniProt P06276); assay: Inhibition of human BuChE at 10 uM by Ellman's spectrophotometric method
In short: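 Percent inhibition of human BChE at a fixed 10 μM inhibitor concentration, by modified Ellman spectrophotometric assay in 96-well format. Incubations were run in duplicate. Values are the mean ± SEM of three independent experiments.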

Cholinesterase [4] = biological target: T3, Cholinesterase; assay: Inhibition of human BuChE by Ellman's spectrophotometric method
In short: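 Human BChE, modified Ellman spectrophotometric assay in 96-well format. Incubations were run in duplicate. IC50 was determined for inhibitors giving >60% inhibition, from seven final concentrations (10⁻⁵ to 10⁻¹¹ M) diluted in work buffer from a 1000 μM DMSO stock. Values are the mean ± SEM of three independent experiments.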

[5] = biological target: Amyloid-beta precursor protein (Homo sapiens) (UniProt P05067); assay: Inhibition of amyloid beta (1 to 40) (unknown origin) aggregation at 100 uM incubated for 2 hrs by Thioflavin T based fluorometric assay
In short: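 Aβ40 (30 µM final) co-incubated with inhibitor (100 µM final) in PBS pH 7.4 containing 2% HFIP, 2 h at 25 °C. Thioflavin T (25 µM) then added and fluorescence read. Run in triplicate, reported as mean ± SEM.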

[6] = Cytotoxicity against human SH-SY5Y cells assessed as inhibition of cell viability incubated for 24 hrs by MTT assay; type: toxicity, cell-based
In short: (§1)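 Cells from ATCC; SH-SY5Y grown in 1:1 MEM/Ham's F12, HepG2 in MEM with NEAA, both with 10% heat-inactivated FBS, glutamine, penicillin-streptomycin, 37 °C, 5% CO2. Seeded 10,000-25,000 cells/well, next day exposed to half-log serial dilutions (100 µM to 100 nM) in 1% DMSO final, with untreated controls. After 24 or 48 h, MTT 0.5 mg/mL for 3–4 h at 37 °C; formazan dissolved in DMSO/EtOH 1:1, absorbance 570 nm.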

[7] = Cytotoxicity against human SH-SY5Y cells assessed as inhibition of cell viability incubated for 48 hrs by MTT assay; type: toxicity, cell-based; in short: as §1
[8] = Cytotoxicity against human HepG2 cells assessed as inhibition of cell viability incubated for 24 hrs by MTT assay; type: toxicity, cell-based; in short: as §1
[9] = Cytotoxicity against human HepG2 cells assessed as inhibition of cell viability incubated for 48 hrs by MTT assay; type: toxicity, cell-based; in short: as §1
Acetylcholinesterase [10] = biological target: T1, Acetylcholinesterase; assay: Potency index, ratio of donepezil IC50 to test compound IC50 for inhibition of human AChE by Ellman's spectrophotometric method
Homo sapiens = species on record: Homo sapiens; assay: Selectivity index, ratio of IC50 for human BuChE to IC50 for human AChE
Cholinesterase [11] = biological target: T3, Cholinesterase; assay: Potency index, ratio of donepezil IC50 to test compound IC50 for inhibition of human BuChE by Ellman's spectrophotometric method
[12] = Metal chelating activity assessed as Cu2+-compound complex formation by measuring global formation constant, log(beta)(CumHhLl) in 30% DMSO/water medium by pH potentiometric analysis
In short: (§2)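 Cu2+ binding measured by pH-potentiometric titration in 30% w/w DMSO/H2O at 25.0 ± 0.1 °C, ionic strength 0.1 M KCl, with 0.08 M KOH as titrant. Ligand concentration was 4.4×10^-4 M, with Cu:L ratios of 0:1, 1:1 and 1:2. Glass and Ag/AgCl electrodes were checked by HCl/KOH calibration (Gran's method), pKw 14.66. Protonation and complex stability constants came from fitting the data to an equilibrium model.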

[13] = Metal chelating activity assessed as Cu2+-compound complex formation at Cu2+:compound concentration ratio of 1:1 to 1:2 in 30% DMSO/water medium by pH potentiometric analysis; in short: as §2
[14] = Metal chelating activity assessed as compound-Zn2+ complex formation at compound:Zn2+ concentration ratio of 1:1 in DMSO-d6/D2O medium by 1H-NMR analysis
[15] = Metal chelating activity assessed as compound-Cu2+ complex formation at stoichiometric ratio of 1:1 in 30% w/w DMSO/H2O medium by ESI-MS spectral analysis
In short: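 ESI-MS on an ion-trap instrument in positive and negative ion modes of Cu2+:ligand 1:1 solution in 30% w/w DMSO/H2O. Ligand concentration 2.6×10^-4 M, pH 5.68. Spray voltage ±4.5 kV, capillary temperature 280 °C, N2 sheath gas.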

[16] = Protonation constant of the compound, logKi in 30% w/w DMSO/H2O medium; type: physicochemical
In short: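 pH-potentiometric titration in 30% w/w DMSO/H2O at 25.0 ± 0.1 °C, ionic strength 0.1 M KCl, titrant 0.08 M KOH, ligand 4.4×10^-4 M. Glass and Ag/AgCl electrodes conditioned in DMSO/water mixtures and calibrated by HCl/KOH titration (Gran's method); pKw 14.66. Stepwise protonation constants obtained by fitting the titration data.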

T1 sequence (P22303 whole entry): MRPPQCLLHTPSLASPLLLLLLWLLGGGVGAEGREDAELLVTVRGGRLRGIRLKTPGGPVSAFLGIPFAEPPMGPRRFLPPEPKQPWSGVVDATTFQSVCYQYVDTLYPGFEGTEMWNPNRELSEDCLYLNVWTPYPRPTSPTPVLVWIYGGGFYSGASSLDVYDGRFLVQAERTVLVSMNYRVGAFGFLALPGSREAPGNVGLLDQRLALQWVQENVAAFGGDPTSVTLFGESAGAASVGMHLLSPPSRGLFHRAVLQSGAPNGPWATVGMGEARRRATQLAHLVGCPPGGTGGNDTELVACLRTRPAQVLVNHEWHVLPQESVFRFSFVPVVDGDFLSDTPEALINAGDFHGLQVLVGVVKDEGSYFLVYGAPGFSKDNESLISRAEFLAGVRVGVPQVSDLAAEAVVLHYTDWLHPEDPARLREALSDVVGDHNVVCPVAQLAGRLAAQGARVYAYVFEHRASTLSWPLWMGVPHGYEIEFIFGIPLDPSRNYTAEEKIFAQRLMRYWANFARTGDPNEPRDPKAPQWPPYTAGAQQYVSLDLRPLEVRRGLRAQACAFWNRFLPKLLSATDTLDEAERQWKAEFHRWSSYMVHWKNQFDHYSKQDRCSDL
Sequence of Amyloid-beta precursor protein (Homo sapiens) (P05067 whole entry): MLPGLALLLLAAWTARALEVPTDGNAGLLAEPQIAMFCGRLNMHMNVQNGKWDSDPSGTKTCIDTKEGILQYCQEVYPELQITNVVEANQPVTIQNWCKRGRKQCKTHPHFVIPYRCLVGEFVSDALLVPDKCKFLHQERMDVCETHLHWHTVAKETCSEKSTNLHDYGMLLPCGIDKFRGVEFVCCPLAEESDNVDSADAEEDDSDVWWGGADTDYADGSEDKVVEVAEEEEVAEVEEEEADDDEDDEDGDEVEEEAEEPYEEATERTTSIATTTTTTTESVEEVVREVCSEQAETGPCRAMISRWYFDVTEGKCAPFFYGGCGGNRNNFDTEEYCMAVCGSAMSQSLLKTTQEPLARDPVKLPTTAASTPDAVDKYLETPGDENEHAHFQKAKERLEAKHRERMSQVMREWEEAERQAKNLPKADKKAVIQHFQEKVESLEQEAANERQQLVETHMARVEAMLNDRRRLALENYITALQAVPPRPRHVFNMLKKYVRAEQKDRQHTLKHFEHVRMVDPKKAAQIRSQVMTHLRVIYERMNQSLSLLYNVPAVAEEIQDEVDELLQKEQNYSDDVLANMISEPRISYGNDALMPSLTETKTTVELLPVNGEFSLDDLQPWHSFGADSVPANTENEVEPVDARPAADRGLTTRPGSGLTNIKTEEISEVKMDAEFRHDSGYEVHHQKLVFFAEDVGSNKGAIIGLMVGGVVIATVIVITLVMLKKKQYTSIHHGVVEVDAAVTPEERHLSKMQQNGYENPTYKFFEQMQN
T3 sequence (P06276 whole entry): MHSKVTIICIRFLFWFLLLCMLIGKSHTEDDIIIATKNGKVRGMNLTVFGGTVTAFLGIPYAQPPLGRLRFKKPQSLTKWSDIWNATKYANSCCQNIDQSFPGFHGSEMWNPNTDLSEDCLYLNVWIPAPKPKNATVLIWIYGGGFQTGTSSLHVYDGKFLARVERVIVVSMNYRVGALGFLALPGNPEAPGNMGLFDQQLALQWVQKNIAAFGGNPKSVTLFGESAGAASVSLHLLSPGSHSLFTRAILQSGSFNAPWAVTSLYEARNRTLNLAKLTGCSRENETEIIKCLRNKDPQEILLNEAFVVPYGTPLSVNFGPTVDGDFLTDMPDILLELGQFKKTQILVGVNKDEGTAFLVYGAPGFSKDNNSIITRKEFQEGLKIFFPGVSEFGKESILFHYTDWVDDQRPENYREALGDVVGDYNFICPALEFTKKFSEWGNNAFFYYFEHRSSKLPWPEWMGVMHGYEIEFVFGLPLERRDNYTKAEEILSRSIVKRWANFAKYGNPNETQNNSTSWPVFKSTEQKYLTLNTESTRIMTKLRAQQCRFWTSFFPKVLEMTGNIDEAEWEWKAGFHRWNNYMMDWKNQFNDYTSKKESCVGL

| SMILES | IC50 (Acetylcholinesterase [1]) [µM] | IC50 [2] [µM] | inhibition (Cholinesterase [3]) [%] | IC50 (Cholinesterase [4]) [µM] | further results |
| --- | --- | --- | --- | --- | --- |
| O=C(COc1cc(F)ccc1[N+](=O)[O-])NCC1CCN(Cc2ccccc2)CC1 | 0.103 | 28.1 | 54 |  |  |
| O=C(COc1ccc([N+](=O)[O-])cc1)NCC1CCN(Cc2ccccc2)CC1 | 0.509 | 28.5 | 24 |  |  |
| O=C(Oc1ccc([N+](=O)[O-])cc1)N1CCN(Cc2cccc(Oc3ccccc3)c2)CC1 |  | 0.019 |  |  |  |
| O=C(COc1ccc(Cl)cc1[N+](=O)[O-])NCC1CCN(Cc2ccccc2)CC1 | 0.122 | 23.3 |  | 4.7 |  |
| COc1ccc(OCC(=O)NCCN2CCN(Cc3ccccc3)CC2)cc1 | 0.3 | 51.9 | 25 |  | inhibition [5]: 30% |
| O=C(COc1ccc(-c2ccccc2)cc1)NCCN1CCN(Cc2ccccc2)CC1 | 0.735 | 63.9 |  | 0.969 |  |
| O=C(COc1ccc(Cl)cc1)NCC1CCN(Cc2ccccc2)CC1 | 1.68 | 20.9 |  | 5.61 | inhibition [5]: 30%; IC50 at 24 h [6]: > 100 µM; IC50 at 48 h [7]: > 100 µM; IC50 at 24 h [8]: > 100 µM; IC50 at 48 h [9]: > 100 µM |
| O=C(COc1ccc(CCc2ccccc2)cc1)NCC1CCN(Cc2ccccc2)CC1 | 0.135 | 23.8 |  | 5.08 |  |
| O=C(COc1ccc(-c2ccccc2)cc1)NCC1CCN(Cc2ccccc2)CC1 | 1.7 | 23.3 |  | 5.58 |  |
| O=C(COc1ccc(Cc2ccccc2)cc1)NCC1CCN(Cc2ccccc2)CC1 | 1.27 | 21.9 | 37 |  |  |
| Cc1cc(Br)cc(C)c1OCC(=O)NCC1CCN(Cc2ccccc2)CC1 | 0.595 | 28.6 |  | 2.22 |  |
| Cc1cc(Br)cc(C)c1OCC(=O)NCCN1CCN(Cc2ccccc2)CC1 | 0.09 | 40.8 |  | 4.1 |  |
| O=C(COc1ccc(Cc2ccccc2)cc1)NCCN1CCN(Cc2ccccc2)CC1 | 0.993 | 23.6 | 29 |  |  |
| O=C(COc1ccc([N+](=O)[O-])cc1)NCCN1CCN(Cc2ccccc2)CC1 | 0.042 | 43.9 |  |  | inhibition [5]: 30% |
| O=C(COc1cc(F)ccc1[N+](=O)[O-])NCCN1CCN(Cc2ccccc2)CC1 | 0.0028 | 49.6 |  | 5.01 | Ratio IC50 (Acetylcholinesterase [10]): 6; Ratio IC50 (Homo sapiens): 1790; IC50 at 24 h [6]: > 100 µM; IC50 at 48 h [7]: > 100 µM; IC50 at 24 h [8]: > 100 µM; IC50 at 48 h [9]: > 100 µM |
| O=C(COc1ccc(CCc2ccccc2)cc1)NCCN1CCN(Cc2ccccc2)CC1 | 0.9 | 16.8 | 45 |  | inhibition [5]: 30%; IC50 at 24 h [6]: 27.8 µM; IC50 at 48 h [7]: 34.8 µM; IC50 at 24 h [8]: 41.6 µM; IC50 at 48 h [9]: 15.8 µM |
| COc1ccc(OCC(=O)NCC2CCN(Cc3ccccc3)CC2)cc1 | 0.88 | 40.8 | 55 |  |  |
| O=C(COc1ccc(Cl)cc1)NCCN1CCN(Cc2ccccc2)CC1 | 0.189 | > 100 |  | 2.15 | inhibition [5]: 30% |
| O=C(COc1ccccc1C(F)(F)F)NCC1CCN(Cc2ccccc2)CC1 | 0.767 | 38.2 |  | 1.02 |  |
| O=C(COc1ccccc1C(F)(F)F)NCCN1CCN(Cc2ccccc2)CC1 | 0.136 | 55.1 |  | 0.503 |  |
| O=C(COc1ccc(Cl)cc1[N+](=O)[O-])NCCN1CCN(Cc2ccccc2)CC1 | 0.0008 | 41.6 |  | 1.41 | Ratio IC50 (Acetylcholinesterase [10]): 21; Ratio IC50 (Homo sapiens): 1760; IC50 at 24 h [6]: > 100 µM; IC50 at 48 h [7]: > 100 µM; IC50 at 24 h [8]: > 100 µM; IC50 at 48 h [9]: > 100 µM; Ratio IC50 (Cholinesterase [11]): 3; log(activity) [12]: -1.81; Activity [13]: Active; Activity [14]: Active; Activity [15]: Active; log(activity) [16]: 2.89 |
